In ChEMBL document CHEMBL4229399, “Discovery and optimization of aspartate aminotransferase 1 inhibitors to target redox balance in pancreatic ductal adenocarcinoma” (Bioorg Med Chem Lett, 2018):
Active and inactive are the calls of the source. No cut-off for these calls is given here.

How the values were obtained:
[1] = biological target: T1, Aspartate aminotransferase, cytoplasmic (Homo sapiens, UniProt P17174); assay: Inhibition of GOT1 (unknown origin) using aspartate and alpha-ketoglutarate as substrate after 20 mins by MDH1 enzyme-coupled fluorescence assay
T1 sequence (P17174 whole entry): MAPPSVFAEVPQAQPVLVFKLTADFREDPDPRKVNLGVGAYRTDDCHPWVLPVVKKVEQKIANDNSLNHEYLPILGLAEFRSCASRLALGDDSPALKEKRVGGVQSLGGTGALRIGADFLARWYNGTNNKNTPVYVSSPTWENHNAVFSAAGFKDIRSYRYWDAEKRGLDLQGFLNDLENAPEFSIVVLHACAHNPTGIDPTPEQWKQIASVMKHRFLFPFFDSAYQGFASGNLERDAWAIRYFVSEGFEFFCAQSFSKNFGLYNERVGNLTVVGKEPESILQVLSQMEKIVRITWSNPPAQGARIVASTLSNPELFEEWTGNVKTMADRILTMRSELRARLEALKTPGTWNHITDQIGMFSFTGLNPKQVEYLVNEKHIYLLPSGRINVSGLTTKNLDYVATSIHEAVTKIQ
Method in brief: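 Oxaloacetate from GOT1 (~1 nM) is reduced by MDH1 (0.3 µg/mL final) using NADH (250 µM final). Loss of NADH fluorescence is read at 340/445 nm. Substrates aspartate 4 mM and alpha-ketoglutarate 0.5 mM. Buffer: 100 mM HEPES, 100 mM KCl. Incubated 20 min at 37 °C. Mean of n = 3.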

[2] = Stability in mouse plasma assessed as parent compound remaining after 4 hrs; format: ADME, cell-free; conditions: read-out: Stability
Mus musculus = assay: AUC (0 to 24 hrs) in CD-1 mouse at 20 mg/kg administered via oral gavage by LC-MS/MS analysis; format: ADME, organism-based; parameters: time < 24 hr, dose 20 mg/kg, route oral; conditions: in vivo
Method in brief: (§1)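 Female CD1 mice, 9 weeks old, oral gavage at 20 mg/kg (5 mL/kg). Fasted overnight, with food returned after the 4-h bleed. Blood sampled retro-orbitally at 0.5, 1, 4, 8 and 24 h, n = 3 per time point. Plasma separated by centrifugation and frozen at -80 °C. Drug level quantified by LC/MS/MS from analyte peak area.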

[3] = biological target: T1, Aspartate aminotransferase, cytoplasmic; assay: Inhibition of GOT1 (unknown origin) using aspartate and alpha-ketoglutarate as substrate after 20 mins by GLOX enzyme-coupled fluorescence assay
Method in brief: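 GOT1 (~1 nM, set per purification for a 20 min linear reaction) with aspartate 4 mM and alpha-ketoglutarate 0.5 mM (KM levels). Glutamate is turned over by GLOX (80 nM), and the H2O2 drives HRP (0.05 U/mL) oxidation of Amplex Red (15 µg/mL). Buffer: 100 mM HEPES, 100 mM KCl. Run 20 min at 37 °C; resorufin fluorescence read at 530/550 nm.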

[4] = Cmax in CD-1 mouse at 20 mg/kg administered via oral gavage by LC-MS/MS analysis; format: ADME, organism-based; parameters: dose 20 mg/kg, route oral; conditions: in vivo; method in brief: as §1
[5] = Half life in CD-1 mouse at 20 mg/kg administered via oral gavage by LC-MS/MS analysis; format: ADME, organism-based; conditions: in vivo; method in brief: as §1

Row | IC50 [1] [µM] | SMILES | further results
1 | > 100 | COc1ccccc1NC(=O)N1CCN(c2cccc3[nH]ccc23)CC1 | 
2 | > 100 | O=C(Nc1cc(Cl)ccc1Cl)N1CCN(c2cccc3[nH]ccc23)CC1 | 
3 | > 100 | COc1ccc(OC)c(NC(=O)N2CCN(c3cccc4[nH]ccc34)CC2)c1 | 
4 | > 100 | Cc1ccc(NC(=O)N2CCN(c3cccc4[nH]ccc34)CC2)cc1C | 
5 | 16 | O=C(Nc1ccc(Br)cc1)N1CCN(c2cccc3[nH]ccc23)CC1 | 
6 | 14 | O=C(Nc1cccc(C(F)(F)F)c1)N1CCN(c2cccc3[nH]ccc23)CC1 | 
7 | 76 | O=C(Nc1ccc2scnc2c1)N1CCN(c2cccc3[nH]ccc23)CC1 | 
8 | > 100 | O=C(Nc1ccc2ncccc2c1)N1CCN(c2cccc3[nH]ccc23)CC1 | 
9 | > 100 | O=C(Nc1ccccn1)N1CCN(c2cccc3[nH]ccc23)CC1 | 
10 | > 100 | Cc1ccc(C)c(NC(=O)N2CCN(c3cccc4[nH]ccc34)CC2)c1 | 
11 | > 100 | O=C(Nc1cccc(Cl)c1Cl)N1CCN(c2cccc3[nH]ccc23)CC1 | 
12 | > 100 | Cc1ccc(NC(=O)N2CCN(c3cccc4[nH]ccc34)CC2)c(C)c1 | 
13 | > 100 | Cc1ccc(NC(=O)N2CCN(c3cccc4[nH]ccc34)CC2)cc1 | 
14 | > 100 | O=C(Nc1ccncc1)N1CCN(c2cccc3[nH]ccc23)CC1 | 
15 | > 100 | Cc1cccc(C)c1NC(=O)N1CCN(c2cccc3[nH]ccc23)CC1 | 
16 | > 100 | COc1c(C)cccc1NC(=O)N1CCN(c2cccc3[nH]ccc23)CC1 | 
17 | > 100 | O=C(Nc1cccc2cccnc12)N1CCN(c2cccc3[nH]ccc23)CC1 | 
18 | > 100 | N#Cc1cccc(NC(=O)N2CCN(c3cccc4[nH]ccc34)CC2)c1 | 

Row | IC50 [1] [µM] | SMILES | further results
19 | > 100 | Cc1cccc(NC(=O)N2CCN(c3cccc4[nH]ccc34)CC2)c1C | 
20 | > 100 | O=C(Nc1ccccc1C(F)(F)F)N1CCN(c2cccc3[nH]ccc23)CC1 | 
21 | > 100 | N#Cc1ccccc1NC(=O)N1CCN(c2cccc3[nH]ccc23)CC1 | 
22 | 85 | O=C(Nc1ccccc1)N1CCN(c2cccc3[nH]ccc23)CC1 | remaining at 4 h [2]: > 95%; AUC (Mus musculus): 11734 ng·h/mL; inhibition [3]: Active; Cmax [4]: 4130 ng/mL; half-life [5]: 42 min
23 | > 100 | O=C(Nc1c(Cl)cccc1Cl)N1CCN(c2cccc3[nH]ccc23)CC1 | 
24 | > 100 | Cc1cccc(NC(=O)N2CCN(c3cccc4[nH]ccc34)CC2)c1 | 
25 | > 100 | O=C(Nc1cccnc1)N1CCN(c2cccc3[nH]ccc23)CC1 | 
26 | > 100 | O=C(Nc1cccc2ncsc12)N1CCN(c2cccc3[nH]ccc23)CC1 | 
27 | 52 | O=C(Nc1cccc(Cl)c1)N1CCN(c2cccc3[nH]ccc23)CC1 | 
28 | > 100 | COc1cccc(NC(=O)N2CCN(c3cccc4[nH]ccc34)CC2)c1 | 
29 | > 100 | COc1cccc(OC)c1NC(=O)N1CCN(c2cccc3[nH]ccc23)CC1 | 
30 | > 100 | CNC(=O)c1cccc(NC(=O)N2CCN(c3cccc4[nH]ccc34)CC2)c1 | 
31 | 56 | O=C(Nc1ccc(Cl)cc1Cl)N1CCN(c2cccc3[nH]ccc23)CC1 | 
32 | > 100 | COc1ccc(NC(=O)N2CCN(c3cccc4[nH]ccc34)CC2)c(OC)c1 | 
33 | > 100 | O=C(Nc1ccncn1)N1CCN(c2cccc3[nH]ccc23)CC1 | 
34 | > 100 | O=C(Nc1ccccc1Cl)N1CCN(c2cccc3[nH]ccc23)CC1 | 
35 | > 100 | Cc1ccccc1NC(=O)N1CCN(c2cccc3[nH]ccc23)CC1 | 
36 | 8.2 | O=C(Nc1ccc(Cl)cc1)N1CCN(c2cccc3[nH]ccc23)CC1 | 

The remaining lines, values behind:

Row | SMILES | IC50 [1] [µM] | further results
37 | O=C(Nc1ccccc1)N1CCN(c2ccc(Cl)c3[nH]ccc23)CC1 | > 100 | 
38 | O=C(Nc1cncnc1)N1CCN(c2cccc3[nH]ccc23)CC1 | > 100 | 
39 | CC(=O)N1CCN(C(=O)Nc2ccccc2)CC1 | > 100 | 
40 | O=C(Cc1ccccc1)N1CCN(c2cccc3[nH]ccc23)CC1 | > 100 | 
41 | O=C(Nc1ccccc1)N1CCN(c2ccccc2)CC1 | > 100 | 
42 | Cc1ccc(N2CCN(C(=O)Nc3ccccc3)CC2)c2cc[nH]c12 | 41 | 
43 | CC(C)NC(=O)N1CCN(c2cccc3[nH]ccc23)CC1 | > 100 | 
44 | O=C(Nc1ccccc1)N1CCN(c2cccc3cnccc23)CC1 | > 100 | 
45 | O=C(NCCc1c[nH]c2ccccc12)Nc1ccccc1-c1ccccc1 | 34 | 
46 | O=C(Nc1ccnnc1)N1CCN(c2cccc3[nH]ccc23)CC1 | > 100 | 
47 | COc1cccc(N2CCN(C(=O)Nc3ccccc3)CC2)c1 | > 100 | 
48 | Cc1cc(N2CCN(C(=O)Nc3ccccc3)CC2)c2cc[nH]c2c1 | > 100 | 
49 | O=C(Nc1ccccc1)N1CCN(c2cc(Cl)cc3[nH]ccc23)CC1 | 46 | 
50 | O=C(NCCc1c[nH]c2ccccc12)Nc1ccc(Cl)c(Cl)c1 | 36 | 
51 | O=C(NCCc1c[nH]c2ccccc12)Nc1cccc(C(F)(F)F)c1 | 62 | 
52 | COc1ccc(N2CCN(C(=O)Nc3ccccc3)CC2)cc1 | > 100 | 
53 | O=C(NCCc1c[nH]c2ccccc12)Nc1ccc(Br)cc1 | 67 | 
54 | O=C(NCCc1c[nH]c2ccccc12)Nc1ccc(OC(F)(F)F)cc1 | 63 | 
55 | COc1ccc(NC(=O)N2CCN(c3cccc4[nH]ccc34)CC2)cc1OC | > 100 | 

Row | SMILES | IC50 [1] [µM] | further results
56 | N#Cc1ccc(NC(=O)N2CCN(c3cccc4[nH]ccc34)CC2)cc1 | 21 | 
57 | CN1CCN(C(=O)Nc2ccccc2)CC1 | > 100 | 
58 | O=C(Nc1ccccc1)N1CCN(c2cccc3ncccc23)CC1 | > 100 | 
59 | O=C(CCc1ccccc1)N1CCN(c2cccc3[nH]ccc23)CC1 | > 100 | 
60 | COc1ccc(NC(=O)N2CCN(c3cccc4[nH]ccc34)CC2)cc1 | 25 | 
61 | O=C(Nc1ccc(OC(F)(F)F)cc1)N1CCN(c2cccc3[nH]ccc23)CC1 | 36 | 
62 | O=C(Nc1cccc(C(F)(F)F)c1)N1CCN(c2ccncc2)CC1 | > 100 | 
63 | CS(=O)(=O)N1CCN(C(=O)Nc2ccccc2)CC1 | > 100 | 
64 | O=C(OCc1ccccc1)N1CCN(c2cccc3[nH]ccc23)CC1 | > 100 | 
65 | O=C(Nc1ccc(C(F)(F)F)cc1)N1CCN(c2cccc3[nH]ccc23)CC1 | 16 | 
66 | CC(C)CNC(=O)N1CCN(c2cccc3[nH]ccc23)CC1 | > 100 | 
67 | O=C(CCC(=O)Nc1c[nH]c2ccccc12)Nc1ccccc1 | > 100 | 
68 | CC(=O)c1ccc(NC(=O)N2CCN(c3cccc4[nH]ccc34)CC2)cc1 | 16 | 
69 | O=C(Nc1ccccc1)N1CCN(Cc2cncs2)CC1 | > 100 | 
70 | O=C(c1ccccc1)N1CCN(c2cccc3[nH]ccc23)CC1 | > 100 | 
71 | COc1ccccc1N1CCN(C(=O)Nc2ccccc2)CC1 | > 100 | 
72 | O=C(Nc1cc(Cl)cc(Cl)c1)N1CCN(c2cccc3[nH]ccc23)CC1 | 22 | 
73 | O=C(Nc1ccc(Cl)cc1)N1CCN(c2ccncc2)CC1 | > 100 | 
74 | O=C(NCCc1c[nH]c2ccccc12)Nc1ccc(Cl)cc1Cl | 32 | 

Row | SMILES | IC50 [1] [µM] | further results
75 | O=C(Nc1cccc(Oc2ccccc2)c1)N1CCN(c2cccc3[nH]ccc23)CC1 | 39 | 
76 | O=C(c1ccccc1)c1ccc(NC(=O)N2CCN(c3cccc4[nH]ccc34)CC2)cc1 | 43 | 
77 | O=C(NCCc1c[nH]c2ccccc12)Nc1cccc(Br)c1 | 28 | 
78 | CCN1CCN(C(=O)Nc2ccccc2)CC1 | > 100 | 
79 | O=C(Nc1ccc(Cc2ccccc2)cc1)N1CCN(c2cccc3[nH]ccc23)CC1 | > 100 | 
80 | O=C(NCc1ccccc1)N1CCN(c2cccc3[nH]ccc23)CC1 | > 100 | 
81 | O=C(Nc1ccccc1)N1CCN(c2cccc3[nH]ncc23)CC1 | > 100 | 
82 | Cc1ccc2[nH]ccc2c1N1CCN(C(=O)Nc2ccccc2)CC1 | > 100 | 
83 | Cc1cc(C)cc(NC(=O)N2CCN(c3cccc4[nH]ccc34)CC2)c1 | 64 | 
84 | O=C(NCCc1c[nH]c2ccccc12)Nc1ccc(C(F)(F)F)cc1 | 39 | 
85 | O=C(NCc1ccc(Cl)cc1)N1CCN(c2cccc3[nH]ccc23)CC1 | > 100 | 
86 | CNC(=O)c1ccc(NC(=O)N2CCN(c3cccc4[nH]ccc34)CC2)cc1 | > 100 | 
87 | O=C(Nc1ccc(C(F)(F)F)cc1)N1CCN(c2ccncc2)CC1 | > 100 | 
88 | O=C(Nc1ccccc1)N1CCN(c2ccncc2)CC1 | > 100 | 
89 | CNC(=O)N1CCN(c2cccc3[nH]ccc23)CC1 | > 100 | 
90 | O=C(NCCc1c[nH]c2ccccc12)Nc1ccccc1 | > 100 | 
91 | COc1cc(NC(=O)N2CCN(c3cccc4[nH]ccc34)CC2)cc(OC)c1 | > 100 | 
92 | CC(C)N1CCN(C(=O)Nc2ccccc2)CC1 | > 100 | 
93 | O=C(NCCc1c[nH]c2ccccc12)Nc1ccc(Cl)cc1 | 36 | 
